Reference: ChEMBL document CHEMBL1158577, “Role of hydrophobic substituents on the terminal nitrogen of histamine in receptor binding and agonist activity: development of an orally active histamine type 3 receptor agonist and evaluation of its antistress activity in mice” (J Med Chem, 2010)
pEC50, pIC50, pKi: −log10 of the molar value. Calls of active or inactive are those of the source. The rule behind the calls is not given here.

Legend:
[1] = target: T1, Histamine H3 receptor (Homo sapiens, UniProt Q9Y5N1); test: Displacement of [3H[N-alpha-methylhistamine form human recombinant histamine H3 receptor expressed in CHO cells after 1 hr by liquid scintillation counting; type: cell-based
Procedure, shortened: (§1)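 Used CHO cells stably expressing the human H3R for both affinity (pKi) and functional agonist measurements. Each value is the mean ± SEM of n = 3.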

[2] = target: T1, Histamine H3 receptor; test: Agonist activity at human recombinant histamine H3 receptor expressed in CHO cells assessed as [35S]GTPgammaS binding after 1 hr by liquid scintillation counting; type: functional, cell-based; settings: for pEC50: read-out: EC50; procedure, shortened: as §1
[3] = target: T1, Histamine H3 receptor; test: Agonist activity at human recombinant histamine H3 receptor expressed in CHO cells assessed as [35S]GTPgammaS binding at 10 nM after 1 hr by liquid scintillation counting relative to (R)-alpha-methylhistamine; type: functional, cell-based
Procedure, shortened: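 CHO cells stably expressing human H3R. Agonist response is given as a percent of the response to the reference H3R agonist. Results are mean ± SEM, n = 3.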

[4] = target: T2, 5-hydroxytryptamine receptor 3A (Homo sapiens, UniProt P46098); test: Inhibition of 5HT3 receptor
T2 sequence (P46098 whole entry): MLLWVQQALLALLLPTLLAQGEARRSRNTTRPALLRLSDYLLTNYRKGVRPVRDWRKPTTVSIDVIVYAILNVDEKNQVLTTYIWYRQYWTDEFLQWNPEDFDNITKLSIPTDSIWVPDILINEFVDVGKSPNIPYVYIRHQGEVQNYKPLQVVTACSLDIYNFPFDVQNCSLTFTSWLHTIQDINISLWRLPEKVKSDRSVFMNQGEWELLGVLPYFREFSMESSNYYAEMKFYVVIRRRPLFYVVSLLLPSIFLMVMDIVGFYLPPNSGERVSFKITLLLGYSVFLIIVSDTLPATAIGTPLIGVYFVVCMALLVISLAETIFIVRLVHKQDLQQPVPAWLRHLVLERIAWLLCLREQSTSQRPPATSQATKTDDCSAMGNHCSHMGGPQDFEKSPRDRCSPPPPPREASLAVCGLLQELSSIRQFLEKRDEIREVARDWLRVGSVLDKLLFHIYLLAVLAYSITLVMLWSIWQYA

[5] = target: Beta-2 adrenergic receptor (Homo sapiens, UniProt P07550); test: Inhibition of beta2 adrenergic receptor
[6] = target: 5-hydroxytryptamine receptor 2A (Homo sapiens, UniProt P28223); test: Inhibition of 5HT2A receptor
[7] = target: Cytochrome P450 2D6 (Homo sapiens, UniProt P10635); test: Inhibition of human CYP2D6 expressed in insect cell microsome after 30 mins by fluorescence assay; type: ADME, microsomes
[8] = target: D(1A) dopamine receptor (Homo sapiens, UniProt P21728); test: Inhibition of dopamine D1 receptor
[9] = target: T3, Cytochrome P450 1A2 (Homo sapiens, UniProt P05177); test: Inhibition of human CYP1A2 expressed in insect cell microsome after 15 mins by fluorescence assay; type: ADME, microsomes
T3 sequence (P05177 whole entry): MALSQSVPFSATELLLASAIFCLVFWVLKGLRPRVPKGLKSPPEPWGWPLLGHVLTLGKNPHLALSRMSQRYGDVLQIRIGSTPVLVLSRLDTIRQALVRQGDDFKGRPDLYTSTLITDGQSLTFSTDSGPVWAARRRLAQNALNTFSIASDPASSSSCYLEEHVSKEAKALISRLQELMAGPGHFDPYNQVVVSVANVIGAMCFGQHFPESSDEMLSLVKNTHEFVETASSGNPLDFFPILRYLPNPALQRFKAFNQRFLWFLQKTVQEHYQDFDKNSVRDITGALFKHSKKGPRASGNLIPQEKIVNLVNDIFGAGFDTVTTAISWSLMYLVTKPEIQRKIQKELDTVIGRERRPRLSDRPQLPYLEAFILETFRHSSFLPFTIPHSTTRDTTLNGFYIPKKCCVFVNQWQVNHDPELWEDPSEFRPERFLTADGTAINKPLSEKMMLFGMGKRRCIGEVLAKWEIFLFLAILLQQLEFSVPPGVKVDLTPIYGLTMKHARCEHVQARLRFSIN

[10] = Ratio of drug level in brain to plasma in Wistar rat at 5 mg/kg, po after 1 hr; type: ADME, organism-based; design: dose 5 mg/kg, route oral; settings: brain and plasma, read-out: BPR
Procedure, shortened: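 Brain/plasma concentration ratio was determined in rats 1 h after administration, with n = 2.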

[11] = target: Histamine H4 receptor (Homo sapiens, UniProt Q9H3N8); test: Inhibition of human recombinant histamine H4 receptor expressed in CHO cells; type: cell-based
[12] = target: Histamine H1 receptor (Homo sapiens, UniProt P35367); test: Inhibition of histamine H1 receptor
[13] = tested on: Mus musculus; test: In-vivo agonist activity at histamine H3 receptor in ddY mouse assessed as N-tele-methylhistamine level per gram of brain at 30 mg/kg, po by gas chromatography (RVb = 315 +/- 20 ng); type: functional, organism-based; design: dose 30 mg/kg
[14] = tested on: Mus musculus; test: Antistress activity against isolation-induced aggressive behavior in ICR mouse assessed as duration of attacks to intruder mouse at 30 mg/kg, po measured for 10 mins by resident-intruder test (RVb = 54.5 +/- 6.7 sec); type: functional
[15] = tested on: Mus musculus; test: Antistress activity against isolation-induced aggressive behavior in ICR mouse assessed as duration of attacks to intruder mouse at 3 mg/kg, po measured for 10 mins by resident-intruder test (RVb = 54.5 +/- 6.7 sec); type: functional
[16] = Half life in Wistar rat at 2 mg/kg, iv after 6 hrs by LC-MS/MS analysis; type: ADME, organism-based; design: dose 2 mg/kg, route intravenous; settings: in vivo
Procedure, shortened: (§2)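 Rats received 2 mg/kg iv, with n = 2. Total clearance (L/h/kg), steady-state volume of distribution (L/kg) and half-life (h) were derived.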

[17] = Total clearance in Wistar rat at 2 mg/kg, iv after 6 hrs by LC-MS/MS analysis; type: ADME, organism-based; design: dose 2 mg/kg, route intravenous; settings: in vivo; procedure, shortened: as §2
[18] = target: Cytochrome P450 3A4 (Homo sapiens, UniProt P08684); test: Inhibition of human CYP3A4 expressed in insect cell microsome after 30 mins by fluorescence assay; type: ADME, microsomes
[19] = Oral bioavailability in Wistar rat at 5 mg/kg after 24 hrs by LC-MS/MS analysis; type: ADME, organism-based; settings: in vivo
Procedure, shortened: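 In rat, an oral dose of 5 mg/kg (n = 2) was used to determine AUC0-inf and bioavailability (%).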

[20] = target: Histamine H2 receptor (Homo sapiens, UniProt P25021); test: Inhibition of histamine H2 receptor
[21] = target: T4, 5-hydroxytryptamine receptor 1A (Homo sapiens, UniProt P08908); test: Inhibition of 5HT1A receptor
T4 sequence (P08908 whole entry): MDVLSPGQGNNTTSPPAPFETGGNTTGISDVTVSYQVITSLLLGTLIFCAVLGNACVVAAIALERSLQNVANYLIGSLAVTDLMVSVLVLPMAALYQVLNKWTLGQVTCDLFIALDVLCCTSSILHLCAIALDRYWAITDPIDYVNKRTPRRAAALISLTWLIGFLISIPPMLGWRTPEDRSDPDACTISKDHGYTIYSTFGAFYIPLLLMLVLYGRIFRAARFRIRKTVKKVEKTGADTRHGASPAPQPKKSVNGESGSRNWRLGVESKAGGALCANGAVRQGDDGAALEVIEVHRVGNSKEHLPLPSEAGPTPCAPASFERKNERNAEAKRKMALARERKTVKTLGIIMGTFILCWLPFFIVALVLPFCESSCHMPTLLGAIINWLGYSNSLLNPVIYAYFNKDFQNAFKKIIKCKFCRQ

[22] = Metabolic stability in rat liver S9 fraction assessed as […] after 60 mins by HPLC analysis; type: ADME, subcellular; settings: s9, 1 h
Procedure, shortened: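 Rat S9 metabolic activity was expressed as pmol/min/mg protein, reported as mean ± SEM with n = 3.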

[23] = Volume of distribution at steady state in Wistar rat at 2 mg/kg, iv after 6 hrs by LC-MS/MS analysis; type: ADME, organism-based; design: dose 2 mg/kg, route intravenous; settings: in vivo, read-out: Vdss; procedure, shortened: as §2
[24] = target: D(3) dopamine receptor (Homo sapiens, UniProt P35462); test: Inhibition of dopamine D3 receptor
[25] = target: T5, Muscarinic acetylcholine receptor M1 (Homo sapiens, UniProt P11229); test: Inhibition of muscarinic M1 receptor
T5 sequence (P11229 whole entry): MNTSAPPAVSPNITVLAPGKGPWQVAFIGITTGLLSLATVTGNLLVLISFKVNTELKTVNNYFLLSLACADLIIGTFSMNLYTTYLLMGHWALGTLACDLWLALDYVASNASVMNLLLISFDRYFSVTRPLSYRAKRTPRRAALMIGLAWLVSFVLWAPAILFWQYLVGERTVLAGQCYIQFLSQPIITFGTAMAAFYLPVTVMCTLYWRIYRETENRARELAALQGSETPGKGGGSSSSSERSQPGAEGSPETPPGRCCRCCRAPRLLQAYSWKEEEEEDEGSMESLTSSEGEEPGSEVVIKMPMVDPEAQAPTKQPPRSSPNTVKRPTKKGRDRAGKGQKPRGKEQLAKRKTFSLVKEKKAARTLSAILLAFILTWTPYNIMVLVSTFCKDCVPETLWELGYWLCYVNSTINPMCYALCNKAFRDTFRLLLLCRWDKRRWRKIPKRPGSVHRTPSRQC

[26] = tested on: Mus musculus; test: In-vivo agonist activity at histamine H3 receptor in ddY mouse assessed as N-tele-methylhistamine level per gram of brain at 5 mg/kg, po by gas chromatography (RVb = 315 +/- 20 ng); type: functional, organism-based; design: dose 5 mg/kg
[27] = target: Beta-1 adrenergic receptor (Homo sapiens, UniProt P08588); test: Inhibition of beta-1 adrenergic receptor
[28] = Inhibition of alpha1 adrenergic receptor
[29] = target: Muscarinic acetylcholine receptor M3 (Homo sapiens, UniProt P20309); test: Inhibition of muscarinic M3 receptor
[30] = tested on: Mus musculus; test: In-vivo agonist activity at histamine H3 receptor in ddY mouse assessed as N-tele-methylhistamine level per gram of brain at 1 mg/kg, po by gas chromatography (RVb = 315 +/- 20 ng); type: functional, organism-based; design: dose 1 mg/kg
[31] = target: Cytochrome P450 2C19 (Homo sapiens, UniProt P33261); test: Inhibition of human CYP2C19 expressed in insect cell microsome after 30 mins by fluorescence assay; type: ADME, microsomes
[32] = target: D(2) dopamine receptor (Homo sapiens, UniProt P14416); test: Inhibition of dopamine D2 receptor
[33] = tested on: Mus musculus; test: Antistress activity against isolation-induced aggressive behavior in ICR mouse assessed as duration of attacks to intruder mouse at 7.5 mg/kg, po measured for 10 mins by resident-intruder test (RVb = 54.5 +/- 6.7 sec); type: functional

T1 sequence (Q9Y5N1 whole entry): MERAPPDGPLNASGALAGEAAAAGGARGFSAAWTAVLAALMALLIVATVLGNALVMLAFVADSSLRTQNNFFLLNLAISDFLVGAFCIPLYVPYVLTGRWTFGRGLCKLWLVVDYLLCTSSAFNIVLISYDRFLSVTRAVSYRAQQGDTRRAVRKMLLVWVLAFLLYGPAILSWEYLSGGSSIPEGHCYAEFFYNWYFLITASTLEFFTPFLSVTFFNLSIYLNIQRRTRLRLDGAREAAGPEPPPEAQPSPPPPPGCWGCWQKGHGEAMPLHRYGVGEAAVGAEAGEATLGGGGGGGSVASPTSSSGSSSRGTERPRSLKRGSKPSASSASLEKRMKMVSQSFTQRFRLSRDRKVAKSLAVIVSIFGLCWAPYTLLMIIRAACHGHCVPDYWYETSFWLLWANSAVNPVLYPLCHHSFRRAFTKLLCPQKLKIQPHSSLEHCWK
D(2) dopamine receptor, sequence (P14416 whole entry): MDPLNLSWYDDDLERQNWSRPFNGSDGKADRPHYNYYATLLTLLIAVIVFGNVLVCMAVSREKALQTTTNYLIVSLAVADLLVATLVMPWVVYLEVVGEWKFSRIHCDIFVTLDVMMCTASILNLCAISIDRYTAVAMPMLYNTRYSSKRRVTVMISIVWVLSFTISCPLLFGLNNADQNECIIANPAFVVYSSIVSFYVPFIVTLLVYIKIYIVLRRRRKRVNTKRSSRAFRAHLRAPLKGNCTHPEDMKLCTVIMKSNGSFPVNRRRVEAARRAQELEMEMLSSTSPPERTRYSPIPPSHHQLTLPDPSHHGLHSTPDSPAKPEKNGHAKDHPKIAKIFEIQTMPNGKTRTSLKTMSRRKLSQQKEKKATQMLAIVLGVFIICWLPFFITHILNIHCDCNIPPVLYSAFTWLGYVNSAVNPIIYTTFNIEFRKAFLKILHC
Cytochrome P450 3A4, sequence (P08684 whole entry): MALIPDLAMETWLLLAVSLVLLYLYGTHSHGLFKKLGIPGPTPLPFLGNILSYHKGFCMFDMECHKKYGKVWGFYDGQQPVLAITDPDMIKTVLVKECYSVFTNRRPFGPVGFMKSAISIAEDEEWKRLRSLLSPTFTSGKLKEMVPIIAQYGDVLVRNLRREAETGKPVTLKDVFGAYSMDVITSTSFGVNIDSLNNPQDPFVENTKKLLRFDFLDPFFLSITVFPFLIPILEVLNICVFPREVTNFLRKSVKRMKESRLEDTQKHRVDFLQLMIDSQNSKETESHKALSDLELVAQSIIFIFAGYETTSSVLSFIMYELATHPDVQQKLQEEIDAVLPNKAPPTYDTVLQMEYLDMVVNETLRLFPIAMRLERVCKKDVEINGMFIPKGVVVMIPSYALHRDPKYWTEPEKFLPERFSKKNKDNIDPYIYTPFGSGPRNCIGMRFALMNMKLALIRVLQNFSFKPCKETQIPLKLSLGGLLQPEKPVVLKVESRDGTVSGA
Beta-2 adrenergic receptor, sequence (P07550 whole entry): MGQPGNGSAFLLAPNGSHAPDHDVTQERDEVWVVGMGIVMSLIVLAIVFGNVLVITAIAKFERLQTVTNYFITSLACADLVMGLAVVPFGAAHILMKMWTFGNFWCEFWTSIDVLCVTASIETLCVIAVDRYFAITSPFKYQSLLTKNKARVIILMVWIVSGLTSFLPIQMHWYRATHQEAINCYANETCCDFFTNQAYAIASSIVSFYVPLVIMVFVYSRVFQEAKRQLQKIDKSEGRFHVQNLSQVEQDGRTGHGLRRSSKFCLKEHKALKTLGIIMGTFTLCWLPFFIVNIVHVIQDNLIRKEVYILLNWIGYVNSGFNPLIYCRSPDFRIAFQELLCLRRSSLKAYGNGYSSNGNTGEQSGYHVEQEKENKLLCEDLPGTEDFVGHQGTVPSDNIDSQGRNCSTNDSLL
Histamine H2 receptor, sequence (P25021 whole entry): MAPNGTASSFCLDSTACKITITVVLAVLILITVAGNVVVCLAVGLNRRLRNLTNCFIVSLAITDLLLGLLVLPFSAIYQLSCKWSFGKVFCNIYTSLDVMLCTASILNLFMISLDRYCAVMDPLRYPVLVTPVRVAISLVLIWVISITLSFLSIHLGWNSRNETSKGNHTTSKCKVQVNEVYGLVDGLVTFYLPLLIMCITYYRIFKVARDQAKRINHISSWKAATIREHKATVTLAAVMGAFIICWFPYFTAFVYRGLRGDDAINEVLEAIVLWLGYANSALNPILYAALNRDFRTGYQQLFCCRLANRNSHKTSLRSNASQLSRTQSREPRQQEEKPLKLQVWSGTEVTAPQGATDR
Beta-1 adrenergic receptor, sequence (P08588 whole entry): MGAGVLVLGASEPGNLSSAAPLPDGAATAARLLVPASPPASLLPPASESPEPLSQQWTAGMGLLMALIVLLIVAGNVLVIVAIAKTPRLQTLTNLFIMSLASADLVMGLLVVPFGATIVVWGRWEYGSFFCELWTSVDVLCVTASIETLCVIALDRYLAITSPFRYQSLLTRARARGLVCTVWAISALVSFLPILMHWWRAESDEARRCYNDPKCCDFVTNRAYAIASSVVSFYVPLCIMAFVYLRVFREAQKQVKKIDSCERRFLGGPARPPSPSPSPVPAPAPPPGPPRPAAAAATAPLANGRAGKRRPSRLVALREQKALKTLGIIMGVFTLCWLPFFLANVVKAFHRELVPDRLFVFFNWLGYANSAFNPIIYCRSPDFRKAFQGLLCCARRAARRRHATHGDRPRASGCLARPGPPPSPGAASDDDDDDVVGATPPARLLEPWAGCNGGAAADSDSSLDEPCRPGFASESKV
Cytochrome P450 2D6, sequence (P10635 whole entry): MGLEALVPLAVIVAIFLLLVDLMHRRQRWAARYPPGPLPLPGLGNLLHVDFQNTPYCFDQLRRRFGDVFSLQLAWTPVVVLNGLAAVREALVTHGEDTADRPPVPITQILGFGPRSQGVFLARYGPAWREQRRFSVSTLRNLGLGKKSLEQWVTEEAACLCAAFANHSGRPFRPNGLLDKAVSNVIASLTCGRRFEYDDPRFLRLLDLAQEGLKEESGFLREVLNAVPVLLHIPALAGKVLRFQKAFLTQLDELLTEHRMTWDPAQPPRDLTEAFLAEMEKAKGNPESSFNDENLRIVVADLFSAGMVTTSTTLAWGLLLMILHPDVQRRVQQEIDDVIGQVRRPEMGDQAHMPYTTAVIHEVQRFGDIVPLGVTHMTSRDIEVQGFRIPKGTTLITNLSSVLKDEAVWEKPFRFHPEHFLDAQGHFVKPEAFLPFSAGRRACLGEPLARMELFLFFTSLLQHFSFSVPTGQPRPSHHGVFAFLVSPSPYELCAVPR
Cytochrome P450 2C19, sequence (P33261 whole entry): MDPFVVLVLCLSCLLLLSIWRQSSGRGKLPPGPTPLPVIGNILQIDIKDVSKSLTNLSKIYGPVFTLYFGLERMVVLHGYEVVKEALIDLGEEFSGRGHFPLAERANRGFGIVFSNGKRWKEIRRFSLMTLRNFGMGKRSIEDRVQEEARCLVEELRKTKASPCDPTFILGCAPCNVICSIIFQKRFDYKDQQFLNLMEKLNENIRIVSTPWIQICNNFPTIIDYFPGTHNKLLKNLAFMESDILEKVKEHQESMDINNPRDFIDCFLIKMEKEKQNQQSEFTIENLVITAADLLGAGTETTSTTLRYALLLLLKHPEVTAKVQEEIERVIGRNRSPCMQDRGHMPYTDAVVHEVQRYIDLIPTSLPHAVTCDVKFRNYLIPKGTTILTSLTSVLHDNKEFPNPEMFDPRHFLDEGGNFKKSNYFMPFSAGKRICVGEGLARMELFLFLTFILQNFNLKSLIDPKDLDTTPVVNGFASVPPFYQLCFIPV
5-hydroxytryptamine receptor 2A, sequence (P28223 whole entry): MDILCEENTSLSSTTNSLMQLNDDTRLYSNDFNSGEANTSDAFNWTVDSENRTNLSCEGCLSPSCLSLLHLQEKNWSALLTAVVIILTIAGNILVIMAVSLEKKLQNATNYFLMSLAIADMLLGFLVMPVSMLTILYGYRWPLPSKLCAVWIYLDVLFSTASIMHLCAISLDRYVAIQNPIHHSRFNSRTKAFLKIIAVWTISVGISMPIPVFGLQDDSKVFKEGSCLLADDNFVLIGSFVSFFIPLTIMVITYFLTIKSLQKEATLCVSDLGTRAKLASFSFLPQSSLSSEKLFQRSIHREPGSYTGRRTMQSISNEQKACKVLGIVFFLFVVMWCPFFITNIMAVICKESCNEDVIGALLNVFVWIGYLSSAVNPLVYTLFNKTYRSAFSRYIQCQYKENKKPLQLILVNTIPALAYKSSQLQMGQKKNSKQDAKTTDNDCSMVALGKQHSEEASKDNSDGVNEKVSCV
Muscarinic acetylcholine receptor M3, sequence (P20309 whole entry): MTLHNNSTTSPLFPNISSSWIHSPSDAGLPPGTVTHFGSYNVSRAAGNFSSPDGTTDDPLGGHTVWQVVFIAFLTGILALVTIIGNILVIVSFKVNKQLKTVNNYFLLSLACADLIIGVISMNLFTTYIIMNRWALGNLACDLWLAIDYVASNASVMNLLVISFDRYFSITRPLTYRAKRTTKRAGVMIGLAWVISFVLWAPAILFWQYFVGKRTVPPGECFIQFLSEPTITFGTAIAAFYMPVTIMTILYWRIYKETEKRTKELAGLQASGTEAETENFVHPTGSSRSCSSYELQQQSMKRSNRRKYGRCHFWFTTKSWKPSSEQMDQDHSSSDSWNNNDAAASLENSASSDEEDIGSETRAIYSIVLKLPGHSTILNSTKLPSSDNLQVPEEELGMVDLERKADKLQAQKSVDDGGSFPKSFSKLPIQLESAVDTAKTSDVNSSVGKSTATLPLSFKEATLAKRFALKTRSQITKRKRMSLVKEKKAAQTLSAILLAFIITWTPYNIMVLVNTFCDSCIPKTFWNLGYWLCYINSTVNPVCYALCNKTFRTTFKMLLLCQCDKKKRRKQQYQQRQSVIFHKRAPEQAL

c1ncc(CCNc2ccc(C3CCCCC3)cc2)[nH]1
pKi [1]: 8.39

Cc1ccc(NCCc2cnc[nH]2)cc1C
pKi [1]: 8.00
pEC50 [2]: 7.60

c1ccc(NCCc2c[nH]cn2)cc1
Activity [3]: 42%

c1nc(CCNC2CCCCC2)c[nH]1
pKi [1]: 5.80
Activity [3]: 31%
pEC50 [2]: 5.47

CC(C)(C)c1ccc(NCCc2c[nH]cn2)cc1
Activity [3]: 70%

N=C(N)SCCc1cnc[nH]1 [IMETIT]
pKi [1]: 9.24
pEC50 [2]: 8.62

Cc1ccc(NCCc2c[nH]cn2)cc1
Activity [3]: 49%

CC(C)(C)c1cccc(NCCc2c[nH]cn2)c1
pKi [1]: 8.66
Activity [3]: 48%
pEC50 [2]: 8.34

COc1ccc(NCCc2c[nH]cn2)cc1
pKi [1]: 7.62
Activity [3]: 56%
pEC50 [2]: 7.19

FC(F)(F)c1ccc(NCCc2c[nH]cn2)cc1
pKi [1]: 8.96
Activity [3]: 56%
pEC50 [2]: 7.72

NCCc1c[nH]cn1 [HISTAMINE]
Activity [3]: 110%

Cc1ccc(NCCc2cnc[nH]2)cc1
pKi [1]: 7.85
pEC50 [2]: 7.06

Cc1ccc(NCCc2c[nH]cn2)cc1C
Activity [3]: 59%

CC(C)(C)c1ccc(NCCc2cnc[nH]2)cc1
pKi [1]: 9.05
pEC50 [2]: 8.80

CC(C)(C)c1ccc(SCCc2c[nH]cn2)cc1
pKi [4]: < 6.00
pKi [5]: < 6.00
pKi [6]: < 6.00
pIC50 [7]: 6.17
pKi [8]: < 6.00
pIC50 [9]: 6.17
Kp at 1 h [10]: 6
pKi [11]: 8.96
pKi [12]: < 6.00
pKi [1]: 9.77
Nτ-methylhistamine level [13]: 96 ng/g
Time [14]: 16.3 s
Time [15]: 42.9 s
half-life [16]: 1 h
clearance [17]: 46.7 mL/min/kg
pIC50 [18]: 6.33
bioavailability [19]: 53.5%
pKi [20]: < 6.00
Activity [3]: 77%
pKi [21]: < 6.00
Stability [22]: 13 pmol/min
Vd [23]: 3.4 L/kg
pKi [24]: < 6.00
pKi [25]: < 6.00
Nτ-methylhistamine level [26]: 92 ng/g
pKi [27]: < 6.00
pKi [28]: < 6.00
pKi [29]: < 6.00
Nτ-methylhistamine level [30]: 298 ng/g
pEC50 [2]: 9.12
pIC50 [31]: 8.07
pKi [32]: < 6.00

N=C(N)SCCc1c[nH]cn1
Nτ-methylhistamine level [13]: 98 ng/g
Activity [3]: 91%
Nτ-methylhistamine level [26]: 133 ng/g
Nτ-methylhistamine level [30]: 239 ng/g

COCCCC/C(=N\OCCN)c1ccc(C(F)(F)F)cc1 [FLUVOXAMINE]
Time [33]: 30.7 s
Time [14]: 19.9 s

c1nc(CCNc2ccc(C3CCCCC3)cc2)c[nH]1
Activity [3]: inactive
EC50 ([2]; cho): Not Active
